Measurements as given in ChEMBL document CHEMBL1123911, “Dopamine agonists: effects of charged and uncharged analogues of dopamine” (1987).

Key:
[1] = organism: Rattus norvegicus; assay: Ability to inhibit the K+-induced release of [3H]acetylcholine in normal striatal slices at 30 uM; assay type: functional; parameters: scale not given: the % may be the effect or the level left
Procedure, shortened: (§1)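 Striatal slices in Krebs–Ringer bicarbonate with 0.6 mM ascorbic acid, 0.03 mM Na2EDTA and 11 mM glucose, gassed 95% O2/5% CO2, labelled 20 min with [3H]choline, then superfused at 0.5 mL/min. At 55 min, 12.5 mM K+ (Na+ lowered equimolarly) was applied for 10 min, with drug present from 10 min before. Scintillation counting gave fractional tritium release above spontaneous outflow, expressed as % of drug-free control.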

[2] = organism: Rattus norvegicus; assay: Ability to inhibit the K+-induced release of [3H]Acetylcholine in dopamine depleted striatal slices at 30 uM; assay type: functional; parameters: scale not given: the % may be the effect or the level left; procedure, shortened: as §1
[3] = organism: Rattus norvegicus; assay: Inhibition of stimulation of [3H]- acetylcholine release in rat striatal tissue; assay type: functional, Striatum; procedure, shortened: as §1
[4] = organism: Rattus norvegicus; assay: Ability to inhibit the K+-induced release of [3H]acetylcholine in normal striatal slices at 1 uM; assay type: functional; parameters: scale not given: the % may be the effect or the level left
Procedure, shortened: (§2)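 Striatal slices in Krebs–Ringer bicarbonate with 0.6 mM ascorbic acid, 0.03 mM Na₂EDTA and 11 mM glucose, gassed with 95% O₂/5% CO₂. Slices were labelled 20 min with [³H]choline, then superfused at 0.5 mL/min. Drug was added 10 min before and during 12.5 mM K⁺ (Na⁺-compensated) for 10 min. K⁺-evoked fractional tritium release above baseline is given as % of drug-free control, ±SEM.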

[5] = organism: Rattus norvegicus; assay: Ability to inhibit the K+-induced release of [3H]Acetylcholine in normal striatal slices at 60 uM; assay type: functional; parameters: scale not given: the % may be the effect or the level left; procedure, shortened: as §2
[6] = organism: Rattus norvegicus; assay: Ability to inhibit the K+-induced release of [3H]acetylcholine in dopamine depleted striatal slices at 0.1 uM; assay type: functional; parameters: scale not given: the % may be the effect or the level left; procedure, shortened: as §2
[7] = organism: Rattus norvegicus; assay: Ability to inhibit the K+-induced release of [3H]acetylcholine in normal striatal slices at 0.1 uM; assay type: functional; parameters: scale not given: the % may be the effect or the level left; procedure, shortened: as §2

SMILES | Control [1] | Control [2] | other results
C[S+]([O-])CCc1ccc(O)c(O)c1 (stereo not given) | 101% |  | 
C[S+](C)CCc1ccc(O)c(O)c1.[I-] | 50% | 61% | 
CS(=O)(=O)CCc1ccc(O)c(O)c1 | 122% |  | 
CSCCc1ccc(O)c(O)c1 | 82% | 100% | Inhibition [3]: 18%
NCCc1ccc(O)c(O)c1 [DOPAMINE] | 40% |  | Control [4]: 70%
NC[C@H](O)c1ccc(O)c(O)c1 [NOREPINEPHRINE] | 101% |  | Control [5]: 85%
C[N+](C)(C)CCc1ccc(O)c(O)c1.[I-] | 52% | 53% | 
C[Se]CCc1ccc(O)c(O)c1 | 95% |  | 
C[S+](C)CC(O)c1ccc(O)c(O)c1.[I-] (stereo not given) | 113% |  | 
C[Se+](C)CCc1ccc(O)c(O)c1.[I-] | 57% | 47% | 
CN1CCc2cccc3c2[C@H]1Cc1ccc(O)c(O)c1-3 [APOMORPHINE] |  |  | Control [6]: 56%; Control [7]: 60%
C[N+]1(C)CCc2cccc3c2[C@H]1Cc1ccc(O)c(O)c1-3 |  |  | Control [4]: 59%
